Assay results collected from several papers.
Lines come from different studies, so protocols differ.
MME: Neprilysin (MME, Homo sapiens, UniProt P08473)
ESR2: Estrogen receptor beta (ESR2, Homo sapiens, UniProt Q92731)

Compound | target | effect on | mode | technique | tested at | endpoint | value
CCN(CC)CCCC[C@H](NC(=O)[C@H](CC(C)C)NC(=O)[C@H](C)NC(=O)[C@H](Cc1ccccc1)NC(=O)c1ccc(C(C)(C)C)cc1)C(=O)N[C@@H](CO)C(=O)OC | Histone-lysine N-methyltransferase ASH1L (ASH1L, Homo sapiens, UniProt Q9NR48) | thermal stability | – | DSF | 25 µM | ΔTm | -0.39 °C
Cc1sc2c(c1C)C(c1ccc(Cl)cc1)=N[C@@H](CC(=O)OC(C)(C)C)c1nnc(C)n1-2 | Stimulator of interferon genes protein (STING1, Homo sapiens, UniProt Q86WV6, H232R) | thermal stability | – | DSF | 100 µM | ΔTm | -0.92 °C
COc1cc(Nc2ncc(F)c(Nc3ccc4c(n3)NC(=O)C(C)(C)O4)n2)cc(OC)c1OC | Dual specificity mitogen-activated protein kinase kinase 4 (MAP2K4, Homo sapiens, UniProt P45985) | binding | – | competition with immobilised ligand | 10 µM | inhibition | 85%
Cc1ncc(C)n2nc(/C=C/c3nc(N4CCCC4)cc(N4CCOCC4)n3)nc12 | MME | enzyme activity | inhibitor | – | 10 µM | inhibition | -13%
C[C@H](C(=O)N[C@H]1COc2ccccc2[C@@H]1S(C)(=O)=O)c1ccc(F)cc1 | ESR2 | enzyme activity | inhibitor | – | 10 µM | inhibition | 3%
Nc1ncc(-c2nc(N3CCOCC3)nc(N3CCOCC3)n2)c(C(F)F)n1 | Serine/threonine-protein kinase 38 (STK38, Homo sapiens, UniProt Q15208) | binding | – | competition with immobilised ligand | 10 µM | remaining binding | 66%
C#Cc1n[nH]c2c(-c3cn([C@@H](C)c4ccccn4)c(=O)[nH]c3=O)cc(F)cc12 | Tyrosine-protein kinase JAK2 (JAK2, Homo sapiens, UniProt O60674) | enzyme activity | inhibitor | – | 0.1 µM | inhibition | -1%
COc1ncccc1-c1cnn2ccc(N3CCN(C(=O)OC(C)C)CC3)nc12 | Phosphatidylinositol 5-phosphate 4-kinase type-2 gamma (PIP4K2C, Homo sapiens, UniProt Q8TBX8) | binding | – | competition with immobilised ligand | 1 µM | remaining binding | 9.5%
c1ccc(C(NCCNC(c2ccccc2)c2ccccc2)c2ccccc2)cc1 | ESR2 | enzyme activity | inhibitor | – | 10 µM | inhibition | 14%
Cc1nn(C)cc1-c1nc2c(N3CCN(Cc4ccc(Cl)cc4)CC3)c(Cl)cnc2[nH]1 | Serine/threonine-protein kinase LATS2 (LATS2, Homo sapiens, UniProt Q9NRM7) | binding | – | competition with immobilised ligand | 1 µM | remaining binding | 77%
O=C(Nc1cccnn1)N1CCN([C@@H]2CCOc3cc(C(F)(F)F)ccc32)CC1 | MME | enzyme activity | inhibitor | – | 20 µM | inhibition | 3%
